Calls of active or inactive are those of the source. No cut-off for these calls is given here.
Legend:
[1] = tested on: SW-620; assay: Antitumor activity against human SW620 cells xenografted in athymic nude CD1 mouse assessed as tumor growth delay at 11.35 mg/kg, ip administered 5 times daily for 5 days; format: functional; details: time 5 day
[2] = Toxicity in human SW620 cell xenografted athymic nude CD1 mouse assessed as maximum body weight loss at 11.35 mg/kg, ip administered 5 times daily for 5 days relative to control; format: organism-based, SW-620; details: in vivo, 120 h, time 5 day
[3] = tested on: SW-620; assay: Cell cycle arrest in human SW620 cells assessed as increase in G2-M-phase cell population at 0.1 uM measured after 16 hrs by propidium iodide staining based flow cytometry relative to control; format: functional
[4] = Selectivity ratio of LD90 for cytotoxicity against Chinese hamster DNA-PK proficient V3-YAC cells to LD90 for cytotoxicity against Chinese hamster DNA-PK deficient V3 cells; format: toxicity, cell-based, Cricetulus griseus
Outline: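 Clonogenic survival of V3 and V3-YAC Chinese hamster ovary cells, RPMI/10% FBS, V3-YAC kept under G-418 at 500 μg/mL. Colonies read 10–14 days later. LD90 is the dose or concentration killing 90%, and the LD90 ratio gives the fold change.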

[5] = tested on: SW-620; assay: Induction of DNA damage in human SW620 cells assessed as loss of gamma-H2AX phosphorylation foci formation at 1 umol/L preincubated for 1 hr followed by compound washout and measured after 4 hrs by DAPI staining based immunofluorescence microscopic analysis relative to control; format: functional; details: dose 1 µmol/L, at 1 µM
Outline: (§1)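 SW620 cells on coverslips at 50–70% confluence, preincubated 1 h ± 1 μmol/L agent, then 1 μmol/L etoposide for 1 h, washed three times, and kept ± agent for up to 24 h. Fixation in −20 °C methanol, then anti-γH2AX Ser139 antibody with FITC secondary and DAPI mounting. Foci counted in 30 nuclei from three areas per sample, in triplicate.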

[6] = Cytotoxicity against Chinese hamster DNA-PK deficient V3 cells assessed as reduction in cell survival measured after 16 hrs by crystal violet staining based assay; format: toxicity, Cricetulus griseus; details: v3, 16 h
Outline: (§2)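 V3 (DNA-PKcs-deficient CHO) and V3-YAC (human DNA-PKcs YAC, kept on G-418 500 μg/mL) cells were grown in RPMI/10% FBS. Exponential cells were exposed to agent in 0.5% DMSO for 16 h, then trypsinized and reseeded at 100–100,000 per dish in drug-free medium. Colonies were stained with crystal violet after 10–14 days and counted. Survival is relative to 0.5% DMSO controls.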

[7] = tested on: SW-620; assay: Induction of DNA damage in human SW620 cells assessed as increase in formation of gamma-H2AX phosphorylation foci per cell at 1 umol/L preincubated for 1 hr followed by compound washout and measured after 30 mins by DAPI staining based immunofluorescence microscopic analysis; format: functional; details: dose 1 µmol/L; outline: as §1
[8] = tested on: SW-620; assay: Cell cycle arrest in human SW620 cells assessed as reduction in S-phase cell population at 0.1 uM measured after 16 hrs by propidium iodide staining based flow cytometry; format: functional
[9] = tested on: SW-620; assay: Induction of DNA damage in human SW620 cells assessed as loss of gamma-H2AX phosphorylation foci formation at 1 umol/L preincubated for 1 hr followed by compound washout and measured after 16 hrs by DAPI staining based immunofluorescence microscopic analysis relative to control; format: functional; details: dose 1 µmol/L, at 1 µM; outline: as §1
[10] = Cytotoxicity against Chinese hamster DNA-PK proficient V3-YAC cells assessed as reduction in cell survival measured after 16 hrs by crystal violet staining based assay; format: toxicity, Cricetulus griseus; outline: as §2
[11] = target: T1, DNA-dependent protein kinase catalytic subunit (Homo sapiens, UniProt P78527); assay: Inhibition of DNA-PK in human SW480 cells assessed potentiation of ionizing radiation-induced cytotoxicity by measuring ratio of cytotoxic agent required to kill 90% of the cells in the absence and presence of compound; format: cell-based
[12] = target: T1, DNA-dependent protein kinase catalytic subunit; assay: Inhibition of DNA-PK in human HCT-116 cells assessed as potentiation of ionizing radiation-induced cytotoxicity relative to radiation alone; format: cell-based
[13] = target: T1, DNA-dependent protein kinase catalytic subunit; assay: Inhibition of DNA-PK in human HCT-116 cells assessed as potentiation of etoposide-induced cytotoxicity relative to etoposide alone; format: cell-based
[14] = tested on: SW-620; assay: Cell cycle arrest in human SW620 cells assessed as increase in G2-M-phase cell population at 10 nM measured after 16 hrs by propidium iodide staining based flow cytometry relative to control; format: functional
[15] = tested on: SW-620; assay: Cell cycle arrest in human SW620 cells assessed as reduction in S-phase cell population at 10 nM measured after 16 hrs by propidium iodide staining based flow cytometry; format: functional
[16] = (§3) Inhibition of ATM in Chinese hamster DNA-PK proficient V3-YAC cells assessed as potentiation of etoposide-induced cytotoxicity by measuring fold change in etoposide LD90 at 10 umol/L measured after 16 hrs by crystal violet staining based assay relative to etoposide alone; design: species or system Cricetulus griseus; details: dose 10 µmol/L, condition cancer
[17] = Cytotoxicity against Chinese hamster DNA-PK deficient V3 cells assessed as increase in etoposide-induced cytotoxicity by measuring fold change in etoposide LD90 at 10 umol/L measured after 16 hrs by crystal violet staining based assay relative to etoposide alone; format: toxicity, cell-based, Cricetulus griseus; details: v3, 16 h, 10 µM, dose 10 µmol/L
[18] = as §3, with “ionizing radiation-induced” for “etoposide-induced”, “radiation” for “etoposide”, “umol/L preincubated for 1 hr followed by gamma-irradiation and” for “umol/L”; design: species or system Cricetulus griseus; details: dose 10 µmol/L; time 17 hrs; condition cancer

T1 sequence (P78527 whole entry): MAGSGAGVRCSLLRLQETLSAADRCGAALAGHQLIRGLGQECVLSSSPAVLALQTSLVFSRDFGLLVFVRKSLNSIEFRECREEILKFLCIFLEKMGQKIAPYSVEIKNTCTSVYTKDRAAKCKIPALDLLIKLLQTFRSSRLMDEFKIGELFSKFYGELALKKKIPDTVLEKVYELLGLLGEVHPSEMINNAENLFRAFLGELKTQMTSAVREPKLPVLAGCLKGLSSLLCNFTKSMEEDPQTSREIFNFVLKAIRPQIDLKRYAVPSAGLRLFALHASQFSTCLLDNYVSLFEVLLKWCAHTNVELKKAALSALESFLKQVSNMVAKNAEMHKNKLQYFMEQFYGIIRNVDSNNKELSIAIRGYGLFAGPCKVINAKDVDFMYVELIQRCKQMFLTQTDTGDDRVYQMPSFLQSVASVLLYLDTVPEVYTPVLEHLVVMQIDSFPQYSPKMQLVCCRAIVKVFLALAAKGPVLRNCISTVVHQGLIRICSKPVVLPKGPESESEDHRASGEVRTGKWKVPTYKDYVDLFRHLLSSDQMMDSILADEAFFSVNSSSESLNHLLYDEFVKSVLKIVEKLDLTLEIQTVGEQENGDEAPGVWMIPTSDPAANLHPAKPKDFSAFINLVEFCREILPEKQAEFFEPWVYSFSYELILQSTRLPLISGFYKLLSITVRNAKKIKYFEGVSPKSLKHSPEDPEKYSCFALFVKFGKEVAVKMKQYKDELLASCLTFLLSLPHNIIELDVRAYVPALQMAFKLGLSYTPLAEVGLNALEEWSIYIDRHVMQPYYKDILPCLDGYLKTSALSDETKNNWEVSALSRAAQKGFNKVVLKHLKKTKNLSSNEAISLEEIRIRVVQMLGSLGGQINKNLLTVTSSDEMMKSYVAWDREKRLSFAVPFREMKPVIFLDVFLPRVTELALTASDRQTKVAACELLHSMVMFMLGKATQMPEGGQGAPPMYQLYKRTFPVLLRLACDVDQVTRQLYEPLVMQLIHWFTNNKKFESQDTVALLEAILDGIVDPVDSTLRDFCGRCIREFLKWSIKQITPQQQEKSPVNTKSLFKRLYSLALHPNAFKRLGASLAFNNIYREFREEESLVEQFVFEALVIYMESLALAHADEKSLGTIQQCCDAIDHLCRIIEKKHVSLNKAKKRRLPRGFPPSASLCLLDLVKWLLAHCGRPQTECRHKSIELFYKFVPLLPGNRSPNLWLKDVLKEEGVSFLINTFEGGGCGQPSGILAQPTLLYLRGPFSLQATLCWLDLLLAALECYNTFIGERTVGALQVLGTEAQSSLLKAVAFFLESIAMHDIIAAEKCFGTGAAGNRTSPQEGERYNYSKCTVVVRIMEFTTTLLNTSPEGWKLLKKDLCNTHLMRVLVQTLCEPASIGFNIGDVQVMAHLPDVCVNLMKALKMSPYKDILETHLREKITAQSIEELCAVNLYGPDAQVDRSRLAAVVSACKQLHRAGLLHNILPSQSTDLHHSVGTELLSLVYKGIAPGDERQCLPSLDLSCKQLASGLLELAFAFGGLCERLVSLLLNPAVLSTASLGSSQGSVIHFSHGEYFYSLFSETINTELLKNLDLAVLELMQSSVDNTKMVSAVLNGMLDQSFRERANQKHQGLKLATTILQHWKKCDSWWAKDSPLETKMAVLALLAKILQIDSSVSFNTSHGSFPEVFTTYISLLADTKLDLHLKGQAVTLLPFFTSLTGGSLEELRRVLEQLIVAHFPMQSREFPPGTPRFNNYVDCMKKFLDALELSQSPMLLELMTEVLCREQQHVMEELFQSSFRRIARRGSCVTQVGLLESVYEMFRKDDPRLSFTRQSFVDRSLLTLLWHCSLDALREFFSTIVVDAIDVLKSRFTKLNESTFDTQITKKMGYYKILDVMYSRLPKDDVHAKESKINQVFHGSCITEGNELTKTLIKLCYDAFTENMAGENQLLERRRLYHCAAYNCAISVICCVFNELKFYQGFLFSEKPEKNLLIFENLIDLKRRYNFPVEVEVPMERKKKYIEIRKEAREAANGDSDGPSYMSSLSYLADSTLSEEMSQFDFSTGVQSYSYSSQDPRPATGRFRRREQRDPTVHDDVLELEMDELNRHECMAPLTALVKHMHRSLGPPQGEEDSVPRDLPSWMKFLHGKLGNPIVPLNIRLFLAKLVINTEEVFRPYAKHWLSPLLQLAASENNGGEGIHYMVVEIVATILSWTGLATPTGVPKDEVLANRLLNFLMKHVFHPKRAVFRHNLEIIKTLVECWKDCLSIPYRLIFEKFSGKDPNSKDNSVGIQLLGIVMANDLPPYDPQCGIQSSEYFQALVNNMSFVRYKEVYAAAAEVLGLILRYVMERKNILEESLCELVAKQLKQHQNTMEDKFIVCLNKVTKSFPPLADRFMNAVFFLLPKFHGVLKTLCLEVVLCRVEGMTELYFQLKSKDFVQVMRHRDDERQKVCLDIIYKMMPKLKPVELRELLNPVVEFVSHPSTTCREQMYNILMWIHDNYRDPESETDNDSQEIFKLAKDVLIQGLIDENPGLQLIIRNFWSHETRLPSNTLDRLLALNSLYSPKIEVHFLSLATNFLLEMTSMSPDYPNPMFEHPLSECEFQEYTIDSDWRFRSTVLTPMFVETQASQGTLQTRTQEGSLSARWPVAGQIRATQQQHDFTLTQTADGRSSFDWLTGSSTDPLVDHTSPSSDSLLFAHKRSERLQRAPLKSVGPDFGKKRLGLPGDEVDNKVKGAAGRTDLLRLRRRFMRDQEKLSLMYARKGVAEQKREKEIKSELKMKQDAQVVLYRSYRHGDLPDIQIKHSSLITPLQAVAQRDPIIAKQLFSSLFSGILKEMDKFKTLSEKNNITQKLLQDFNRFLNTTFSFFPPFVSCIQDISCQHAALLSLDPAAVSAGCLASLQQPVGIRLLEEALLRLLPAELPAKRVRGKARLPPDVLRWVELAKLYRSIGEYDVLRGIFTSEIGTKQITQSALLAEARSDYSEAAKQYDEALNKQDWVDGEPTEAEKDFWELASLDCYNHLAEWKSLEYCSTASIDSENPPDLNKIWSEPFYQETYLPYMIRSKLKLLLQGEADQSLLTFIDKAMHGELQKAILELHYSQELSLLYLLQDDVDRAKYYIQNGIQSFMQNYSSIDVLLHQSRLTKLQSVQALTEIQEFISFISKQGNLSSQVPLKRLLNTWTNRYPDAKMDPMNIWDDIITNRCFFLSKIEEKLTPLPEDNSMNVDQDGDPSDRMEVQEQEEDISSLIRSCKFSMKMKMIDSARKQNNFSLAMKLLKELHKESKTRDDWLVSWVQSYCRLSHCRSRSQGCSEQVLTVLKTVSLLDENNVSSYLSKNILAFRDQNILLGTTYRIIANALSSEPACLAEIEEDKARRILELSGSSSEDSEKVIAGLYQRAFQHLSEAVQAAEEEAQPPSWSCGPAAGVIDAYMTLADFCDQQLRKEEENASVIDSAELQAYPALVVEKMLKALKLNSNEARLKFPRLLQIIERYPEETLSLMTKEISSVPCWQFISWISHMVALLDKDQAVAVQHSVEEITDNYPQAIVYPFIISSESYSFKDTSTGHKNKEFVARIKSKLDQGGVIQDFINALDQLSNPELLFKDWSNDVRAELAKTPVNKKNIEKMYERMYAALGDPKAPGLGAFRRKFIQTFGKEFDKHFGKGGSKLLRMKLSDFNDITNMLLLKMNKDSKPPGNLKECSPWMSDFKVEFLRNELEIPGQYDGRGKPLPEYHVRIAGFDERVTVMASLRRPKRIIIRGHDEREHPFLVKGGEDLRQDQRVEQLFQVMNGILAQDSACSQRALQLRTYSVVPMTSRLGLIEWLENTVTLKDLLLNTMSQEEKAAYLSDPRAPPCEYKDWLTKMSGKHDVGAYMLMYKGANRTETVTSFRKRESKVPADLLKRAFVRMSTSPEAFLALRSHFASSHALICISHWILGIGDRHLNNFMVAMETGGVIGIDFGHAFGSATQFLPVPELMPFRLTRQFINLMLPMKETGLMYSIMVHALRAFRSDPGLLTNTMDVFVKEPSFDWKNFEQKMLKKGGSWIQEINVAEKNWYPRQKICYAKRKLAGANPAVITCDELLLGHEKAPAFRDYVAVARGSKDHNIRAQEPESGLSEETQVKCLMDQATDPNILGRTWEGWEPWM

COc1cc([C@@H]2c3cc4c(cc3[C@@H](O[C@@H]3O[C@@H]5CO[C@@H](C)O[C@H]5[C@H](O)[C@H]3O)[C@H]3COC(=O)[C@H]23)OCO4)cc(OC)c1OP(=O)(O)O [ETOPOSIDE PHOSPHATE] gave a Time [1] of 2.7 days and an Activity [2] of 6%.

In the case of COc1cc([C@@H]2c3cc4c(cc3[C@@H](O[C@@H]3O[C@@H]5CO[C@@H](C)O[C@H]5[C@H](O)[C@H]3O)[C@H]3COC(=O)[C@H]23)OCO4)cc(OC)c1O [ETOPOSIDE], the Activity [3] is reported as 83%, the selectivity ratio [4] is reported as 3 and the Activity [5] is reported as 39%. For the same molecule, the LD90 [6] was 0.6 µmol/L, the Activity [7] was 22 and the Activity [8] was “Active”. The Activity [9] was 5.3% and the LD90 [10] was 1.8 µmol/L.

COC[C@H]1OC(=O)c2coc3c2[C@@]1(C)C1=C(C3=O)[C@@H]2CCC(=O)[C@@]2(C)C[C@H]1OC(C)=O showed a Ratio [11] of 2.8.

Molecule CC(=O)c1ccc(N2CCOCC2)cc1O has a fold change (FC) [12] of 4 and a fold change (FC) [13] of 15.

With COc1cccc2c1C(=O)c1c(O)c3c(c(O)c1C2=O)C[C@@](O)(C(=O)CO)C[C@@H]3O[C@H]1C[C@H](N)[C@H](O)[C@H](C)O1 [DOXORUBICIN] the Activity [14] was 158% and the Activity [15] was “Active”.

Work on O=c1cc(N2CCOCC2)oc2c(-c3ccccc3)cccc12 yielded a Ratio [11] of 1.9.

In the case of O=c1cc(-c2cccc3c2Sc2ccccc2S3)oc(N2CCOCC2)c1 [KU-55933], the “fold change (FC)” value [16] is reported as 6, the “fold change (FC)” value [17] is reported as 6 and the “fold change (FC)” value [18] is reported as 2.
